Measurements as given in ChEMBL document CHEMBL1250528 (J Med Chem, 2010).

What was measured:
[1] = Permeability of the compound in human Caco-2 cells; format: ADME, cell-based; details: read-out: permeability
[2] = Clearance in BALB/c mouse at 5 mg/kg, iv and 10 mg/kg, po; format: ADME, organism-based; details: in vivo
In short: (§1)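 Male BALB/c mice (20-25 g), fasted overnight. IV bolus 5 mg/kg in 20% NMP/35% PEG 400/10% PG/35% water; oral gavage 10 mg/kg in PEG 400. Retro-orbital blood at 0.05 (iv only), 0.25, 0.5, 1, 3, 6, 8 and 24 h; three mice per time point, giving a composite profile. Plasma analysed by LC/MS/MS.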

[3] = AUC (0 to 24 hrs) in Sprague-Dawley rat at 2.5 mg/kg, iv and 10 mg/kg, po; format: ADME, organism-based; details: plasma
In short: (§2)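 Male Sprague-Dawley rats (250-300 g), fasted overnight. IV bolus 2.5 mg/kg in 25% NMP/33% PEG 400/9% PG/33% water; oral gavage 10 mg/kg in PEG 400. Blood sampled at 0.05 (iv only), 0.25, 0.5, 1, 3, 6, 8 and 24 h post dose; composite profile. Plasma stored at -20 °C, then analysed by LC/MS/MS.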

[4] = Half life in BALB/c mouse at 5 mg/kg, iv and 10 mg/kg, po; format: ADME, organism-based; details: in vivo; in short: as §1
[5] = Half life in Sprague-Dawley rat at 2.5 mg/kg, iv and 10 mg/kg, po; format: ADME, organism-based; details: in vivo; in short: as §2
[6] = Tmax in BALB/c mouse at 5 mg/kg, iv and 10 mg/kg, po; format: ADME, organism-based; details: in vivo; in short: as §1
[7] = Clearance in Sprague-Dawley rat at 2.5 mg/kg, iv and 10 mg/kg, po; format: ADME, organism-based; details: in vivo; in short: as §2
Liver microsomes [8] = test: Metabolic stability in rat liver microsomes assessed as metabolic rate; format: ADME, Microsome
Hepatocyte [9] = test: Metabolic stability in human hepatocytes assessed as metabolic rate per million cells; format: ADME, cell-based
Hepatocyte [10] = test: Metabolic stability in rat hepatocytes assessed as metabolic rate per million cells; format: ADME, cell-based
[11] = Cmax in Sprague-Dawley rat at 2.5 mg/kg, iv and 10 mg/kg, po; format: ADME, organism-based; details: in vivo; in short: as §2
[12] = Cmax in BALB/c mouse at 5 mg/kg, iv and 10 mg/kg, po; format: ADME, organism-based; details: in vivo; in short: as §1
[13] = Mean residence time in Sprague-Dawley rat at 2.5 mg/kg, iv and 10 mg/kg, po; format: ADME, organism-based; details: in vivo; in short: as §2
[14] = AUC (0 to 8 hrs) in BALB/c mouse at 5 mg/kg, iv and 10 mg/kg, po; format: ADME, organism-based; details: plasma; in short: as §1
[15] = Oral bioavailability in Sprague-Dawley rat at 10 mg/kg; format: ADME, organism-based; details: in vivo; in short: as §2
[16] = Metabolic stability in mouse hepatocytes assessed as metabolic rate per million cells; format: ADME, cell-based, Hepatocyte
[17] = Oral bioavailability in BALB/c mouse at 10 mg/kg; format: ADME, organism-based; details: in vivo; in short: as §1
[18] = Mean residence time in BALB/c mouse at 5 mg/kg, iv and 10 mg/kg, po; format: ADME, organism-based; details: in vivo; in short: as §1
[19] = Tmax in Sprague-Dawley rat at 2.5 mg/kg, iv and 10 mg/kg, po; format: ADME, organism-based; details: in vivo; in short: as §2
[20] = Volume of distribution at steady state in BALB/c mouse at 5 mg/kg, iv and 10 mg/kg, po; format: ADME, organism-based; details: in vivo, read-out: Vdss; in short: as §1
Liver microsomes [21] = test: Metabolic stability in human liver microsomes assessed as metabolic rate; format: ADME, Microsome
[22] = Metabolic stability in mouse liver microsomes assessed as metabolic rate; format: ADME, Microsome
[23] = Volume of distribution at steady state in Sprague-Dawley rat at 2.5 mg/kg, iv and 10 mg/kg, po; format: ADME, organism-based; details: in vivo, read-out: Vdss; in short: as §2

CCNC(=O)c1cn2ncnc(Nc3cc(C(=O)NOC)ccc3C)c2c1C gave a Papp [1] of 0.5 ×10⁻⁶ cm/s.
CCCNC(=O)c1cn2ncnc(Nc3cc(C(=O)NC4CC4)ccc3C)c2c1C [BMS-582949] showed a clearance [2] of 4.4 mL/min/kg, an AUC(0-t) [3] of 45.4 µM·h and a half-life [4] of 2.6 h. It also gave a half-life [5] of 4 h, a Tmax [6] of 1 h and a clearance [7] of 5.4 mL/min/kg. The Stability (Liver microsomes [8]) was 0.008 nmol/min/mg, the Stability (Hepatocyte [9]) was 0.015 nmol/min/million cells and the Stability (Hepatocyte [10]) was 0.015 nmol/min/million cells. It also gave a Cmax [11] of 7 µM, a Cmax [12] of 15.3 µM and a Papp [1] of 9.1 ×10⁻⁶ cm/s. It also gave an MRT [13] of 3.4 h, an AUC(0-t) [14] of 75.5 µM·h and a bioavailability [15] of 60%. It also gave a Stability [16] of 0.006 nmol/min/million cells, a bioavailability [17] of 90% and an MRT [18] of 3.3 h. For the same compound, the Tmax [19] was 1.5 h, the Vd [20] was 0.9 L/kg and the Stability (Liver microsomes [21]) was 0.013 nmol/min/mg. For the same compound, the Stability [22] was 0.011 nmol/min/mg and the Vd [23] was 1.1 L/kg.
